# Reference: ChEMBL document CHEMBL4513216, “Probing the Open Global Health Chemical Diversity Library for Multistage-Active Starting Points for Next-Generation Antimalarials” (ACS Infect Dis, 2020)
# Assay: Toxicity liver stage against HepG2, at 10uM
# Format: cell-based
# Parameters: test concentration 10 uM, cell line HepG2-A16-CD81EGFP
# Conditions: human, HepG2-A16-CD81EGFP cells; read-out: INHIBITION
# How it was run: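 Uninfected HepG2-A16-CD81EGFP cells, 3 × 10^3 per well, 1536-well, plated on prespotted compound at 10 μM final, parasite-free screening media added to match infected plates; puromycin 10 μM positive, DMSO 0.5% negative; run in parallel with 48 h PbLuc assay at 37 °C, 5% CO2; viability by CellTiter-Glo luminescence, normalized to controls.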
row,SMILES,cytotoxicity at 10 µM
1,Cn1c2ccccc2c2ncn(CCCN3CCOCC3)c(=O)c21,18.3%
2,CC(=O)c1ccc(C(=O)NCCCOC(C)c2ccccc2)s1 (stereo unspecified),-14.1%
3,Cc1ccc2c(c1)nc1n2[C@@H](CNC(=O)c2cncnc2)COC1,5.6%
4,Cc1ccc(-c2cn3c(n2)CO[C@@H](CNCc2cnn(C)c2)C3)cc1,-1.23%
5,COCCN1CC(O)CN(C(=O)c2ccc(SC)cc2)CC1=O (stereo unspecified),-0.53%
6,CC(C)COC(=O)N1CC(=O)N(CCCc2ccccc2)CC(O)C1 (stereo unspecified),0.853%
7,COCCNC(=O)CCN1C(=O)CC2(CCCC2)C1=O,2.34%
8,COc1ccc(-c2n[nH]c(C)c2CC(=O)NCCN2CCOCC2)cc1,-13.4%
9,CCCc1cc(=O)n(CC(=O)NC(C)C)c(-n2nc(C)cc2C)n1,2.74%
10,CC(C)(C)c1csc(CN2CCN(S(=O)(=O)c3cccnc3)CC2)n1,3.21%
11,CS(=O)(=O)N1CCOC2(CCN(c3ncccn3)CC2)c2ccccc21,-1.52%
12,CCC(CC)CN1C[C@@H]2OCCN(Cc3cnn(C)c3)[C@@H]2C1,-144%
13,O=C(NCC1CC1)C1CN(C(=O)c2cnccn2)CC12CCOCC2 (stereo unspecified),8.27%
14,c1ccc(N2CCCC3(CCN(Cc4nccs4)C3)C2)nc1 (stereo unspecified),6.94%
15,CS(=O)(=O)Nc1cnn(Cc2cccc(Cl)c2)c1,-2.44%
16,Cc1nc(NC2CC2)c2c(n1)c(C)nn2C,-3.79%
17,COc1ccc(CNc2cc3[nH]c(O)nc3cc2C)cc1,18.1%
18,CCN(CC)C(=O)c1ccn(COc2ccccc2)n1,-0.911%
19,Cc1nccnc1C1CCN(C(=O)C(C)C)CC1,3.25%
20,CC(C)N1CCOC(c2cc(CCO)[nH]n2)C1 (stereo unspecified),1.47%
21,Cn1nccc1C(=O)N1Cc2ccccc2OC2(CCOCC2)C1,-24.7%
22,CC(=O)N1CCN(c2cc(C3CN(C(C)=O)CCO3)nc(C)n2)CC1 (stereo unspecified),-22.8%
23,COc1ccc(-c2cccc(CC3(C(=O)O)CCOCC3)c2)cc1,-34.3%

row,SMILES,cytotoxicity at 10 µM
1,NC(=O)C1(CCCc2ccccn2)CCCN(Cc2ncc[nH]2)C1 (stereo unspecified),-0.00173%
2,CNC(=O)c1ccc(C2CN(C(=O)c3cnn(C)c3)CCO2)nc1 (stereo unspecified),-24.2%
3,O=C(Cn1cccnc1=O)NC(Cc1ccsc1)c1nccs1 (stereo unspecified),-4.44%
4,Cc1n[nH]c(C)c1NC(=O)CCc1cccc(C2CCCN(C)C2)n1 (stereo unspecified),-6.19%
5,O=C(C1CCC1)N1CCCC(c2cccc(-n3ccnc3)n2)C1 (stereo unspecified),-1.28%
6,CCN1CCN(Cc2c(-c3ccco3)[nH]c3ncccc23)CC1,-5.91%
7,Cc1ncsc1-c1nnc(C2CCN(Cc3ccccc3Cl)CC2)o1,-6.86%
8,CN1CCC2(CC1)Cc1ccccc1CN(C(=O)CN)C2,-1.63%
9,COc1ccc(SC(C)C(=O)N2CCC(NC(=O)C3CC3)CC2)cc1 (stereo unspecified),-9.11%
10,CC(C(=O)N(C)Cc1ccc(Br)o1)n1cncn1 (stereo unspecified),5.87%
11,CNC(=O)C(CC(C)C)NC(=O)c1cccc(-c2nc(C)cs2)c1 (stereo unspecified),14.5%
12,O=C(NCCO)Nc1c(F)cccc1Oc1ccccc1,1.36%
13,CC(=O)NCCC(=O)NC(C)c1sc(-c2ccccc2F)nc1C (stereo unspecified),7.92%
14,CCCc1nc(CN(C)CCOc2ccccc2)cs1,-8.53%
15,Cc1c(NC(C)C(C)C)cccc1C(=O)NCc1cnn(C)c1 (stereo unspecified),27%
16,COc1c(C(=O)NCC(C)Sc2ccccc2)c(C)nn1C (stereo unspecified),12.1%
17,Cc1cnn(C2CN(CC(O)c3ccccc3)C2)c1 (stereo unspecified),-2.55%
18,CC(C)c1ncncc1C(=O)NCCN1CCCC1,-9.91%
19,CCN(Cc1ccco1)C(=O)NCC(c1cccs1)N(C)C (stereo unspecified),16.3%
20,CCc1nc(CSC2CCCN(c3cnn(C)c3)C2=O)cs1 (stereo unspecified),14.1%
21,O=C(NCc1cscn1)NC1CCN(c2ncccc2Cl)C1 (stereo unspecified),-1.24%
22,Cc1ccc(CCc2nc(C3CCOC3)no2)o1 (stereo unspecified),3.04%
23,CCC(C)NC(=O)Nc1ccc(CN2CCOC2=O)cc1 (stereo unspecified),10.5%

row,SMILES,cytotoxicity at 10 µM
1,COc1ccc(NC(C)C(=O)N2CCN(c3ncccn3)CC2)cn1 (stereo unspecified),-4.71%
2,Cc1ccc(N2CCC3(CC2)CC(OCC(=O)N(C)C)CO3)nn1 (stereo unspecified),-7.59%
3,O=C1CN(CC2CC2)Cc2nc(NCc3ccccc3)sc21,-12.3%
4,CN1CC2(CCN(C(=O)c3coc4c3C(=O)CCC4)C2)OC1=O (stereo unspecified),-2.36%
5,CCC(O)C1CCN(C(=O)Nc2nc(-c3ccccc3)ns2)CC1 (stereo unspecified),-130%
6,CC(C)N(Cc1nc(-c2cccs2)no1)CC1CCC(=O)N1 (stereo unspecified),-0.475%
7,CNCC(=O)N[C@H]1CN(c2nc(C)c3c(n2)CCCC3)C[C@@H]1C1CC1,13.2%
8,COc1c(F)cc(CN2CCCC3(CC2)CNC(=O)O3)cc1Cl (stereo unspecified),0.465%
9,Cc1ccc(C)c2c(O)cc(CNCC(N)=O)nc12,-3.35%
10,CSCC(=O)N1CCCC(CCC(=O)N(C)CCc2ccccn2)C1 (stereo unspecified),-3.09%
11,Cc1cc(C)n(C2CN(C(=O)Cn3c(C)cc(=O)c4ccccc43)C2)n1,-5.56%
12,O=C1[C@@H]2CN(c3ncnc4sccc34)C[C@]2(C(=O)O)CN1CC1CC1,0.977%
13,Cn1cc(CN2CCC[C@]3(C(=O)O)CN(c4cnccn4)CC[C@@H]23)cn1,-0.226%
14,COc1ccc(-c2ccnc(N)c2)c(C)c1,6.63%
15,CCn1cc(CN2CCCCC2CCn2ccnc2C)cc1C#N (stereo unspecified),-3.09%
16,Cc1ccc(NC(=O)[C@@H]2C[C@H](C(=O)O)CN(Cc3sccc3C)C2)cn1,11%
17,Cc1ncsc1C(=O)N1CCCC(CO)(CC2CC2)C1 (stereo unspecified),-1.5%
18,CCc1ccc(C2c3nc[nH]c3CCN2Cc2nccn2CC)nc1 (stereo unspecified),-0.123%
19,CN(CCO)Cc1nnc(C2CCN(C(=O)c3ccccn3)CC2)n1C,0.5%
20,CC(C)=CCC1(CO)CCCN(Cc2cnc(N3CCOCC3)nc2)C1 (stereo unspecified),-2.6%
21,CC(=O)NCCNc1cc(C)nc2cc(C)nn12,-6.91%
22,O=C(c1ncc(F)cc1F)N1CCC(c2ncc[nH]2)CC1,-3.73%
23,O=C(Cc1n[nH]c(-c2cncc(Br)c2)n1)NCc1ccncc1,-6.3%

row,SMILES,cytotoxicity at 10 µM
1,Cc1nc(N(C)CCN(C)C)c2cnn(C)c2n1,4.63%
2,CCCN1CCN(C(=O)Cc2cccnc2)[C@H]2CS(=O)(=O)C[C@H]21,-8.26%
3,CCC(NC1CSCCSC1)c1ccc(S(C)(=O)=O)cc1 (stereo unspecified),-8.06%
4,COCCN(C)CC(=O)N1CCCC2(CCC(=O)N(CC3CC3)C2)C1 (stereo unspecified),0.502%
5,COCc1noc(Cn2ccc3ncccc3c2=O)n1,1.56%
6,CNCc1cc(F)ccc1Oc1ccc(F)cc1,-1%
7,Cc1noc(C(C)C)c1C(=O)NCc1ccc(N(C)C)c(F)c1,1.17%
8,COC(=O)C(NC(=O)C1CCCC1)c1cc(F)ccc1F (stereo unspecified),5.67%
9,Cc1cc(C)c(CNC(=O)NCC(O)c2ccc(Cl)cc2)c(=O)[nH]1 (stereo unspecified),-7.03%
10,Cc1cc(C)c(CNC(=O)NCc2cc(F)cc(F)c2)c(=O)[nH]1,-4.98%
11,CC(C)(C)c1ncc(C(=O)NCCNC(=O)c2ccc(O)cc2)s1,45.3%
12,CN(C)c1cc(C(=O)N2CCCN(Cc3nccn3C)CC2)ccn1,-1.56%
13,COc1ccccc1C(NCc1ccc(SC)cc1)c1nccn1C (stereo unspecified),-11.6%
14,O=C(CCCNc1ncccn1)Nc1cc(C(F)(F)F)c[nH]c1=O,-1.34%
15,Cc1nccc(C(=O)N2CCCN(Cc3nccn3C(C)C)CC2)n1,-10.2%
16,Cc1nc(C)n(C2CCCN(C(=O)c3cc(C4CC4)on3)C2)n1 (stereo unspecified),-3.87%
17,Cc1nc(C)n(CC2CCCN2CC(=O)Nc2c(C)n[nH]c2C)n1 (stereo unspecified),-7.66%
18,N#Cc1cccnc1N1CCCN(C(=O)CCn2cccn2)CC1,2.81%
19,COc1cccc(CNCc2ccc(NC(=O)NC(C)C)cc2)c1,-11.1%
20,Cc1ccc(CNC(=O)Cc2c(C)nc3c(c2C)c(=O)[nH]n3C)cc1,-8.6%
21,CCc1nnsc1C(=O)N1CCCN(Cc2ccc(C)cc2)CC1,-4.28%
22,CN(C)Cc1nc(C(C)(C)NC(=O)C2CC(=O)N(CC3CC3)C2)no1 (stereo unspecified),-5.9%
23,CCOc1cc(C)nc(N2CCN(C(=O)c3ccnn3C)CC2)n1,-4.37%

row,SMILES,cytotoxicity at 10 µM
1,Cc1ccc(NC(=O)C2CSCN2C(=O)c2cnn(C)c2)c(C)c1 (stereo unspecified),-3.97%
2,CCOC(=O)NC(C(=O)NCc1ccc(N2CCCCC2)nc1)C(C)C (stereo unspecified),-6.09%
3,Cc1nc(N)c2ccc(C3CCCCN3)nc2n1 (stereo unspecified),-0.05%
4,O=C(O)C1(Cc2cccc(-c3cccs3)c2)CCCNC1 (stereo unspecified),4.43%
5,O=C(NCc1ccco1)[C@@]12CCO[C@@H]1CCN(C1CCC1)C2,12.3%
6,CN(C)Cc1cn2c(n1)CN(CC1CCCC1)CC2,-149%
7,CN(C)CCN1CC[C@@H]2O[C@@H](COCC(=O)N3CCCC3)CC[C@@H]21,-1.78%
8,Cc1cccc(CN2C[C@H](OCc3csc(C)n3)[C@H]3COC[C@H]32)n1,3.22%
9,Cc1cccc(CN2Cc3[nH]nc(COCCO)c3C2)n1,0.442%
10,Cc1noc(C)c1CN1CCN(Cc2ccncc2)c2ncccc2C1,5.51%
11,Cc1cccc(CO[C@@H]2C[C@H]3CN(c4ncccn4)CCN3C2)n1,1.39%
12,COc1ccc(-c2ccnc(C3CCNCC3)c2)cc1,-41.4%
13,c1cn2c(n1)CN(C1CCOCC1)CC(CN1CCCC1)C2 (stereo unspecified),-0.123%
14,O=C(c1ccco1)N1CCc2ncnc(Oc3cccnc3)c2CC1,-2.86%
15,CCOC1CC2(CCN(Cc3cccn3C)CC2)C1,-149%
16,COc1ccc(CN2CCC[C@@H]3CN(C(=O)c4ccco4)C[C@@H]32)cc1,1.44%
17,COCC(=O)N1CCc2c(nnn2C)C1COCCN1CCCC1 (stereo unspecified),11.6%
18,Cn1cc(CN2CCC3(CCCN3Cc3cccnc3)CC2)cn1,2.43%
19,CC(C)N(C)Cc1cncc2c1CCN(C(=O)c1ccc[nH]1)C2,3.73%
